Experiments:
[1] = test system: Malassezia pachydermatis; assay: Fungicidal activity against Malassezia pachydermatis after 48 to 72 hrs by two fold dilution method; type: functional
[2] = test system: Shigella flexneri; assay: Bactericidal activity against Shigella flexneri MTCC 1457 after 24 hrs by two fold dilution method; type: functional; settings: MTCC 1457, 24 h
How it was run: (§1)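 Tubes held 5 mL MHB with two-fold dilutions from 1000 to 7.81 µg/mL and were inoculated with 5 × 10^5 to 1 × 10^6 cells in 0.1 mL MHB, incubated without shaking. Turbidity was checked at 20 h, tubes vortexed and re-incubated 4 h.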

[3] = test system: Pseudomonas aeruginosa; assay: Antimicrobial activity against Pseudomonas aeruginosa MTCC 741 at 1 mg/disc after 24 hrs by disc diffusion assay; type: functional
How it was run: (§2)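 Disc diffusion on Mueller Hinton agar. Inoculum was grown in MHB for 24 h at 37 °C, swabbed onto the plates and dried for 10 min. Discs with 1 mg compound were left 30 min at room temperature for diffusion, then incubated at 37 °C for 24 h. Inhibition zone was read in mm; run twice. Solvent was the negative control, streptomycin the positive control.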

[4] = test system: Shigella flexneri; assay: Antimicrobial activity against Shigella flexneri MTCC 1457 after 24 hrs by two fold dilution method; type: functional; settings: MTCC 1457, 24 h
How it was run: (§3)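 Broth two-fold serial dilution in 96-well plates from 1000 to 7.81 µg/mL, compound in DMSO (2%). Inoculum was grown in MHB for 24 h at 37 °C; plates were incubated 24 h at 37 °C. 5 µL of broth was spotted onto MHA; MIC was the lowest concentration with no visible growth on agar. Streptomycin was the positive control.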

[5] = test system: Proteus vulgaris; assay: Antimicrobial activity against Proteus vulgaris MTCC 1771 at 1 mg/disc after 24 hrs by disc diffusion assay; type: functional; how it was run: as §2
[6] = test system: Staphylococcus aureus; assay: Antimicrobial activity against […] Staphylococcus aureus MTCC 96 at 1 mg/disc after 24 hrs by disc diffusion assay; type: functional; how it was run: as §2
[7] = test system: Staphylococcus aureus; assay: Antimicrobial activity against methicillin-resistant Staphylococcus aureus MTCC 96 after 24 hrs by two fold dilution method; type: functional; settings: MTCC 96, 24 h; how it was run: as §3
[8] = test system: Klebsiella pneumoniae; assay: Bactericidal activity against Klebsiella pneumoniae MTCC 109 after 24 hrs by two fold dilution method; type: functional; settings: MTCC 109, 24 h; how it was run: as §1
[9] = test system: Candida albicans; assay: Fungicidal activity against Candida albicans MTCC 227 after 48 to 72 hrs by two fold dilution method; type: functional
[10] = test system: Salmonella typhimurium; assay: Antimicrobial activity against Salmonella typhimurium MTCC 1251 after 24 hrs by two fold dilution method; type: functional, Salmonella enterica subsp. enterica serovar Typhimurium; settings: Salmonella enterica, MTCC 1251, 24 h; how it was run: as §3
[11] = test system: Salmonella enterica subsp. enterica serovar Paratyphi B; assay: Antimicrobial activity against Salmonella paratyphi B at 1 mg/disc after 24 hrs by disc diffusion assay; type: functional; how it was run: as §2
[12] = test system: Pseudomonas aeruginosa; assay: Antimicrobial activity against Pseudomonas aeruginosa MTCC 741 after 24 hrs by two fold dilution method; type: functional; settings: MTCC 741, 24 h; how it was run: as §3
[13] = test system: Klebsiella aerogenes; assay: Antimicrobial activity against Enterobacter aerogenes MTCC 111 at 1 mg/disc after 24 hrs by disc diffusion assay; type: functional; how it was run: as §2
[14] = test system: Shigella flexneri; assay: Antimicrobial activity against Shigella flexneri MTCC 1457 at 1 mg/disc after 24 hrs by disc diffusion assay; type: functional; how it was run: as §2
[15] = test system: Klebsiella aerogenes; assay: Bactericidal activity against Enterobacter aerogenes MTCC 111 after 24 hrs by two fold dilution method; type: functional; settings: MTCC 111, 24 h; how it was run: as §1
[16] = test system: Proteus vulgaris; assay: Antimicrobial activity against Proteus vulgaris MTCC 1771 after 24 hrs by two fold dilution method; type: functional; settings: MTCC 1771, 24 h; how it was run: as §3
[17] = test system: Candida albicans; assay: Antimicrobial activity against Candida albicans MTCC 227 at 1 mg/disc after 24 hrs by disc diffusion assay; type: functional
[18] = test system: Klebsiella pneumoniae; assay: Antimicrobial activity against Klebsiella pneumoniae MTCC 109 at 1 mg/disc after 24 hrs by disc diffusion assay; type: functional; how it was run: as §2
[19] = test system: Salmonella typhimurium; assay: Antimicrobial activity against Salmonella typhimurium MTCC 1251 at 1 mg/disc after 24 hrs by disc diffusion assay; type: functional, Salmonella enterica subsp. enterica serovar Typhimurium; how it was run: as §2
[20] = test system: Salmonella typhimurium; assay: Bactericidal activity against Salmonella typhimurium MTCC 1251 after 24 hrs by two fold dilution method; type: functional, Salmonella enterica subsp. enterica serovar Typhimurium; settings: Salmonella enterica, MTCC 1251, 24 h; how it was run: as §1
[21] = test system: Pseudomonas aeruginosa; assay: Bactericidal activity against Pseudomonas aeruginosa MTCC 741 after 24 hrs by two fold dilution method; type: functional; settings: MTCC 741, 24 h; how it was run: as §1
[22] = test system: Salmonella enterica subsp. enterica serovar Paratyphi B; assay: Antimicrobial activity against Salmonella paratyphi B after 24 hrs by two fold dilution method; type: functional; how it was run: as §3
[23] = test system: Klebsiella pneumoniae; assay: Antimicrobial activity against Klebsiella pneumoniae MTCC 109 after 24 hrs by two fold dilution method; type: functional; settings: MTCC 109, 24 h; how it was run: as §3
[24] = test system: Bacillus subtilis; assay: Antimicrobial activity against Bacillus subtilis MTCC 441 after 24 hrs by two fold dilution method; type: functional; settings: MTCC 441, 24 h; how it was run: as §3
[25] = test system: Malassezia pachydermatis; assay: Antimicrobial activity against Malassezia pachydermatis at 1 mg/disc after 24 hrs by disc diffusion assay; type: functional
[26] = test system: Klebsiella aerogenes; assay: Antimicrobial activity against Enterobacter aerogenes MTCC 111 after 24 hrs by two fold dilution method; type: functional; settings: MTCC 111, 24 h; how it was run: as §3
[27] = test system: Micrococcus luteus; assay: Antimicrobial activity against Micrococcus luteus MTCC 106 at 1 mg/disc after 24 hrs by disc diffusion assay; type: functional; how it was run: as §2
[28] = test system: Micrococcus luteus; assay: Bactericidal activity against Micrococcus luteus MTCC 106 after 24 hrs by two fold dilution method; type: functional; settings: MTCC 106, 24 h; how it was run: as §1
[29] = test system: Proteus vulgaris; assay: Bactericidal activity against Proteus vulgaris MTCC 1771 after 24 hrs by two fold dilution method; type: functional; settings: MTCC 1771, 24 h; how it was run: as §1
[30] = test system: Staphylococcus aureus; assay: Antimicrobial activity against Staphylococcus aureus MTCC 96 at 1 mg/disc after 24 hrs by disc diffusion assay; type: functional; how it was run: as §2
[31] = test system: Staphylococcus aureus; assay: Bactericidal activity against methicillin-resistant Staphylococcus aureus MTCC 96 after 24 hrs by two fold dilution method; type: functional; settings: MTCC 96, 24 h; how it was run: as §1
[32] = test system: Salmonella enterica subsp. enterica serovar Paratyphi B; assay: Bactericidal activity against Salmonella paratyphi B after 24 hrs by two fold dilution method; type: functional; how it was run: as §1
[33] = test system: Bacillus subtilis; assay: Antimicrobial activity against Bacillus subtilis MTCC 441 at 1 mg/disc after 24 hrs by disc diffusion assay; type: functional; how it was run: as §2
[34] = test system: Staphylococcus aureus; assay: Antimicrobial activity against Staphylococcus aureus MTCC 96 after 24 hrs by two fold dilution method; type: functional; settings: MTCC 96, 24 h; how it was run: as §3
[35] = test system: Malassezia pachydermatis; assay: Antimicrobial activity against Malassezia pachydermatis after 48 to 72 hrs by two fold dilution method; type: functional
How it was run: (§4)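 Yeast was grown in Sabouraud dextrose broth at 28 °C for 48 h and tested per CLSI reference methods. Two-fold serial dilutions from 1000 to 7.81 µg/mL, compound in DMSO (2%), in 96-well plates, incubated 48–72 h at 28 °C. MIC was the lowest concentration with no visible fungal growth. Ketoconazole was the positive control.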

[36] = test system: Candida albicans; assay: Antimicrobial activity against Candida albicans MTCC 227 after 48 to 72 hrs by two fold dilution method; type: functional; how it was run: as §4
[37] = test system: Micrococcus luteus; assay: Antimicrobial activity against Micrococcus luteus MTCC 106 after 24 hrs by two fold dilution method; type: functional; settings: MTCC 106, 24 h; how it was run: as §3
[38] = test system: Staphylococcus aureus; assay: Bactericidal activity against Staphylococcus aureus MTCC 96 after 24 hrs by two fold dilution method; type: functional; settings: MTCC 96, 24 h; how it was run: as §1
[39] = test system: Bacillus subtilis; assay: Bactericidal activity against Bacillus subtilis MTCC 441 after 24 hrs by two fold dilution method; type: functional; settings: MTCC 441, 24 h; how it was run: as §1

SMILES	MFC [1] [µg/mL]	MBC [2] [µg/mL]	inhibition zone (IZ) [3] [mm]	MIC [4] [µg/mL]	inhibition zone (IZ) [5] [mm]	inhibition zone (IZ) [6] [mm]	MIC [7] [µg/mL]	MBC [8] [µg/mL]	MFC [9] [µg/mL]	MIC [10] [µg/mL]	inhibition zone (IZ) [11] [mm]	MIC [12] [µg/mL]	inhibition zone (IZ) [13] [mm]	inhibition zone (IZ) [14] [mm]	MBC [15] [µg/mL]	MIC [16] [µg/mL]	inhibition zone (IZ) [17] [mm]	inhibition zone (IZ) [18] [mm]	inhibition zone (IZ) [19] [mm]	MBC [20] [µg/mL]	also measured
C[C@H](N[C@H](C)[C@@H](O)c1ccccc1)c1ccccc1.Cl	125	500	10	250	13	14	125	250	125	250	13	250	14	12	250	250	15	15	12	250	MBC [21]: 500 µg/mL; MIC [22]: 250 µg/mL; MIC [23]: 125 µg/mL; MIC [24]: 62.5 µg/mL; inhibition zone (IZ) [25]: 14 mm; MIC [26]: 125 µg/mL; inhibition zone (IZ) [27]: 15 mm; MBC [28]: 125 µg/mL; MBC [29]: 500 µg/mL; inhibition zone (IZ) [30]: 15 mm; MBC [31]: 125 µg/mL; MBC [32]: 500 µg/mL; inhibition zone (IZ) [33]: 16 mm; MIC [34]: 125 µg/mL; MIC [35]: 125 µg/mL; MIC [36]: 125 µg/mL; MIC [37]: 125 µg/mL; MBC [38]: 250 µg/mL; MBC [39]: 62.5 µg/mL
CC(C)C[C@H](C)N[C@H](C)[C@@H](O)c1ccccc1.Cl	250	500	11	250	14	15	125	250	250	500	10	250	12	10	250	125	13	13	10	500	MBC [21]: 500 µg/mL; MIC [22]: 250 µg/mL; MIC [23]: 250 µg/mL; MIC [24]: 250 µg/mL; inhibition zone (IZ) [25]: 12 mm; MIC [26]: 250 µg/mL; inhibition zone (IZ) [27]: 13 mm; MBC [28]: 500 µg/mL; MBC [29]: 125 µg/mL; inhibition zone (IZ) [30]: 13 mm; MBC [31]: 250 µg/mL; MBC [32]: 500 µg/mL; inhibition zone (IZ) [33]: 12 mm; MIC [34]: 250 µg/mL; MIC [35]: 250 µg/mL; MIC [36]: 250 µg/mL; MIC [37]: 250 µg/mL; MBC [38]: 250 µg/mL; MBC [39]: 250 µg/mL

Reference: ChEMBL document CHEMBL3352188, “Synthesis, antimicrobial and molecular docking studies of enantiomerically pure N-alkylated β-amino alcohols from phenylpropanolamines” (2014)
